Experimental data taken from PubChem BioAssay AID602173 (The Scripps Research Institute Molecular Screening Center, 2012).
Calls of active or inactive are those of the source.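 The calls were made as follows: active = change in binding activity of 20% or more in either direction; inactive = change in binding activity under 20%.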

These compounds were tested on HepG2 proliferation, sulforhodamine B absorbance, 7-10 days (assay: HepG2 cell proliferation modulation, late-stage follow-up, counter-screen for AHR activator project, absorbance (AID 602173)). Conditions: at 10 µM.
Method in brief: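 System: human hepatoma HepG2 cells, estrogen receptor-negative; Buffer or medium: α-MEM growth medium with 10% fetal bovine serum; Compound dosing: one dose, 10 µM compound; Schedule: cells settled 24 h before dosing, exposure at 37 °C; Signal: SRB absorbance at 490 nm, 650 nm corrected; Read-out basis: proliferation relative to DMSO vehicle wells.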

Structure (SMILES)	proliferation change, negative = inhibition
CCOc1ccc(-c2cc(C)n3nc(C(N)=O)cc3n2)cc1	11.8% (inactive)
CCOC(=O)Cc1cc(-c2ccc(O)cc2)nc2ccc3ccccc3c12	-29%
Cc1ccc(-c2cc(-c3cccs3)[nH]n2)c(O)c1	-97.5%
Cc1nnc(N2C(=O)c3cccc4c([N+](=O)[O-])ccc(c34)C2=O)s1	-12.8% (inactive)
COc1ccc(NC(=O)c2cccc3c(Br)cccc23)cc1	-38.5%
Cc1c(-c2ccn[nH]2)cc(NC(=O)c2ccc(Cl)cc2)c(=O)n1N	-6% (inactive)
COc1ccccc1NC(=O)c1ccc(C(=O)Nc2ccccc2OC)nc1	-49.8%
Cn1c(C(=O)N2CCC(C(N)=O)CC2)cc2cc(Cl)ccc21	3.8% (inactive)
Cc1nc(N)nc(Nc2ccc(Cl)cc2)c1Br	-19.5% (inactive)
Cc1csc(SCC(=O)Nc2ccc(Cl)cn2)n1	12.2% (inactive)
